According to ChEMBL document CHEMBL4602721, “Discovery of Potent Inhibitors against P-Glycoprotein-Mediated Multidrug Resistance Aided by Late-Stage Functionalization of a 2-(4-(Pyridin-2-yl)phenoxy)pyridine Analogue” (J Med Chem, 2020):

What was measured:
[1] = target: T1, ATP-dependent translocase ABCB1 (Homo sapiens, UniProt P08183); assay: Reversal of Pgp-mediated DOX resistance in human SW620/AD300 cells assessed as potentiation of DOX-induced cytotoxicity by measuring inhibition of cell proliferation at 1 uM incubated for 48 hrs by SRB assay (reference value: 5.3 +/- 3 %); format: cell-based
T1 sequence (P08183 whole entry): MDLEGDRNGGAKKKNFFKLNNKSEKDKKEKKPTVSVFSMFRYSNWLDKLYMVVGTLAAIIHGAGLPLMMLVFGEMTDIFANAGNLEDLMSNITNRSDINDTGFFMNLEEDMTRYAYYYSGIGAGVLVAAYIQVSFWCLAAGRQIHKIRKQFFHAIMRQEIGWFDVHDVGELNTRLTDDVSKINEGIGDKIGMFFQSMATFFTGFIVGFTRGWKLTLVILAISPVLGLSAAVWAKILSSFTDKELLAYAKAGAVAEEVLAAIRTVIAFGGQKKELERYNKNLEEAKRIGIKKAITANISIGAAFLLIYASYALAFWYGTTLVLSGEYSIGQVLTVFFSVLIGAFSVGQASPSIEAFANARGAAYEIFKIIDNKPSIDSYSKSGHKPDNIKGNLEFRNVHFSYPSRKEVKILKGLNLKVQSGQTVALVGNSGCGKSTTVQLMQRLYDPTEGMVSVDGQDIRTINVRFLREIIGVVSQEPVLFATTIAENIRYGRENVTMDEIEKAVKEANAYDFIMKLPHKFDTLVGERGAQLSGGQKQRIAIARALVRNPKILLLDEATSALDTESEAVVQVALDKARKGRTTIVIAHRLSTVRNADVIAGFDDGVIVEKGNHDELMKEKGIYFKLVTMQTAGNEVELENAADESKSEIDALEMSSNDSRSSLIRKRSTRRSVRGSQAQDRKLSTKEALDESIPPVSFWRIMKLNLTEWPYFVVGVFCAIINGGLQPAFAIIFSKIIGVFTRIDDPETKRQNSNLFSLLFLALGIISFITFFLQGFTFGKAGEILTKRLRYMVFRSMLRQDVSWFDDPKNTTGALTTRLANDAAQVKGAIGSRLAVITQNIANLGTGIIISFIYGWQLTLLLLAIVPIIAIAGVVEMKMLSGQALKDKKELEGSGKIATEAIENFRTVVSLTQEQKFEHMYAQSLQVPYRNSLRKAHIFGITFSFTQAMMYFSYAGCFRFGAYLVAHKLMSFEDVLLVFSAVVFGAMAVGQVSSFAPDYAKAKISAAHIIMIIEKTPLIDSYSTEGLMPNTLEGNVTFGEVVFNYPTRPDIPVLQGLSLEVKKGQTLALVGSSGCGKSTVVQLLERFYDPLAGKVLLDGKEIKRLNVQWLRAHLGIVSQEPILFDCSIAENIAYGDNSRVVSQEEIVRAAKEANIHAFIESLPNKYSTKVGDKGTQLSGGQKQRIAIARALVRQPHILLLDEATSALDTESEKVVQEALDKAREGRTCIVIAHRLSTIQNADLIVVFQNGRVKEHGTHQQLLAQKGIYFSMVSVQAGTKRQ

[2] = Cytotoxicity against human SW620/AD300 cells assessed as cell growth inhibition at 10 uM incubated for 48 hrs by SRB assay relative to control; format: cell-based; conditions: read-out: GI
[3] = target: T1, ATP-dependent translocase ABCB1; assay: Reversal of Pgp-mediated DOX resistance in human SW620/AD300 cells assessed as potentiation of DOX-induced cytotoxicity by measuring change in DOX IC50 at 1 uM incubated for 48 hrs by SRB assay relative to DOX alone; format: cell-based; conditions: sw620/ad300, 48 h
K562/A02 = assay: Potentiation of DOX-induced anti tumor activity against human K562/A02 cells xenografted in BALB/c mouse assessed as tumor size at 3 mg/kg, iv administered every 2 days for 14 days measured during compound dosing by caliper method (reference value: 610 mm3); format: functional
Summary of the method: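 Mice bearing subcutaneous ABCB1-overexpressing K562/A02 xenografts treated with DOX alone, modulator alone, or combinations (verapamil as comparator) for 14 days; tumor volume measured every two days.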

SMILES | inhibition at 1 µM [1] [%] | inhibition at 48 h, 10 µM [2] [%] | fold change (FC) [3] | Activity (K562/A02) [mm3]
COc1cc2c(cc1OC)CN(CCc1ccc(NC(=O)/C=C/c3ccc(Oc4ccc(-c5ccccn5)c(C#N)c4)nc3)cc1)CC2 | 58.3 | 13.9 | 54.74 | 
COc1cc2c(cc1OC)CN(CCc1ccc(NC(=O)/C=C/c3ccc(Oc4ccc(-c5ccccn5)c(F)c4)nc3)cc1)CC2 | 49.8 |  |  | 
COc1cc2c(cc1OC)CN(CCc1ccc(NC(=O)/C=C/c3c(-c4ccccc4)n(C)c4ncccc34)cc1)CC2 | 63 |  | 40.72 | 
COc1ccc(CCN(C)CCCC(C#N)(c2ccc(OC)c(OC)c2)C(C)C)cc1OC (stereo not given) | 26.1 |  |  | 508
COc1cc2c(cc1OC)CN(C(=O)/C=C/c1c3n(c4ccccc14)C(C1CCCCC1)Oc1ccccc1-3)CC2 (stereo not given) | 40.1 |  |  | 
COc1ccc(CN2CC(c3c(-c4ccccc4)n(C)c4ncccc34)=CC2=O)cc1OC | 20.7 |  |  | 
COc1ccc(-c2nnc(/C=C/c3c(-c4ccccc4)n(C)c4ncccc34)o2)cc1OC | 15.1 |  |  | 
COc1cc2c(cc1OC)CN(CCc1ccc(NC(=O)/C=C/c3ccc(Oc4ccc(-c5ccccn5)cc4I)nc3)cc1)CC2 | 59.2 |  | 43.93 | 
COc1cc2c(cc1OC)CN(CCc1ccc(NC(=O)C(c3c(-c4ccccc4)n(C)c4ccccc34)N3CCOCC3)cc1)CC2 (stereo not given) | 61.7 | 42 | 60.71 | 
COc1cc2c(cc1OC)CN(CCc1ccc(NC(=O)/C=C/c3c(-c4ccccc4)oc4ccccc4c3=O)cc1)CC2 | 55.2 |  | 24.55 | 
COc1cc2c(cc1OC)CN(CCc1ccc(NC(=O)/C=C/c3ccc(Oc4ccc(-c5cccnc5)cc4)nc3)cc1)CC2 | 62.6 | 13.9 | 85.62 | 
COc1cc2c(cc1OC)CN(C(=O)/C=C/c1c3n(c4ncccc14)Cc1ccccc1-3)CC2 | 22.9 |  |  | 
COc1cc2c(cc1OC)CN(C(=O)/C=C/c1nc(-c3ccccn3)n(C)c1-c1ccccc1)CC2 | 28.2 |  |  | 
COc1ccc(NC(=O)NC(=O)/C=C/c2c(-c3ccccc3)n(C)c3ncccc23)cc1OC | 23.3 |  |  | 
COc1cc2c(cc1OC)CN(CCc1ccc(NC(=O)C3CC3c3ccc(Oc4ccc(-c5ccccn5)cc4)nc3)cc1)CC2 (stereo not given) | 59 |  | 43.93 | 
COc1cc2c(cc1OC)CN(CCc1ccc(NC(=O)/C=C/c3ccc(Oc4cc(O)c(-c5ccccn5)c(O)c4)nc3)cc1)CC2 | 56.3 |  | 42.81 | 
COc1cc2c(cc1OC)CN(C(=O)/C(F)=C/c1c(-c3ccccc3)n(C)c3ncccc13)CC2 | 12.2 |  |  | 
Cn1c(-c2ccccc2)c(/C=C/C(=O)NN2C(=O)c3ccccc3C2=O)c2cccnc21 | 18.9 |  |  | 
COc1cc2c(cc1OC)CN(S(=O)(=O)/C=C/c1c(-c3ccccc3)n(C)c3ncccc13)CC2 | 37.9 |  |  | 
COc1cc2c(cc1OC)CN(CCc1ccc(NC(=O)c3ccc(Oc4ccc(-c5ccccn5)cc4)nc3)cc1)CC2 | 36.1 |  |  | 
COc1cc2c(cc1OC)CN(CCc1ccc(NC(=O)/C=C/c3ccc(Oc4ccc(-c5ccccn5)cc4)nc3)cc1)CC2 | 41.8 |  |  | 
COc1ccc(C(=O)NN2CC(c3c(-c4ccccc4)n(C)c4ncccc34)=CC2=O)cc1OC | 14 |  |  | 
COc1ccc2c(C)c(CC(=O)Nc3ccc(CCN4CCc5cc(OC)c(OC)cc5C4)cc3)c(=O)oc2c1 | 50.5 |  | 16.95 | 

SMILES | inhibition at 1 µM [1] [%] | inhibition at 48 h, 10 µM [2] [%] | fold change (FC) [3] | Activity (K562/A02) [mm3]
COc1cc2c(cc1OC)CN(CCc1ccc(NC(=O)C(O)c3c(-c4ccccc4)n(C)c4ccccc34)cc1)CC2 (stereo not given) | 55.3 |  | 30.35 | 
Cn1c(-c2ccccc2)c(/C=C/C(=O)NN2Cc3ccccc3C2=O)c2cccnc21 | 18.5 |  |  | 
COc1cc2c(cc1OC)CN(CCc1ccc(NC(=O)/C=C/c3ccc(Oc4ccc(-c5ccccn5)c(O)c4)nc3)cc1)CC2 | 56.4 |  | 40.72 | 
COc1ccc(C(=O)NNC(=O)/C=C/c2c(-c3ccccc3)n(C)c3ncccc23)cc1OC | 10.9 |  |  | 
[2H]c1c([2H])c(-c2ccccn2)c([2H])c([2H])c1Oc1ccc(/C=C/C(=O)Nc2ccc(CCN3CCc4cc(OC)c(OC)cc4C3)cc2)cn1 | 49.5 |  |  | 
COc1cc2c(cc1OC)CN(CCc1ccc(NC(=O)/C=C/c3ccc(Oc4ccc(-c5ccccn5)cc4Br)nc3)cc1)CC2 | 60.1 |  | 47.7 | 
COc1cc2c(cc1OC)CN(C(=O)/C=C(\C)c1c(-c3ccccc3)n(C)c3ncccc13)CC2 | 44 |  |  | 
COc1cc2c(cc1OC)CN(C(=O)/C=C(/c1c(-c3ccccc3)n(C)c3ncccc13)C(F)(F)F)CC2 | 32.5 |  |  | 
COc1cc2c(cc1OC)CN(CCc1ccc(NC(=O)/C=C/c3ccc(Oc4ccc(-c5ccccn5)c(C)c4)nc3)cc1)CC2 | 58.2 | 17.1 | 68.14 | 
Cn1c(-c2ccccc2)c(/C=C/C(=O)Nc2nc3ccccc3s2)c2cccnc21 | 44.7 |  |  | 
COc1cc2c(cc1OC)CN(CCc1ccc(NC(=O)/C=C/c3ccc(Oc4cccc(-c5ccccn5)c4)nc3)cc1)CC2 | 56.5 |  | 44.52 | 
COc1cc2c(cc1OC)CN(C(=O)/C=C/c1c3n(c4ncccc14)CCc1ccccc1-3)CC2 | 45.4 |  |  | 
COc1cc2c(cc1OC)CN(C(=O)/C=C/c1c3n(c4ccccc14)C(c1cccs1)Oc1ccccc1-3)CC2 (stereo not given) | 44.3 |  |  | 
COc1cc2c(cc1OC)CN(C(=O)/C=C/c1c(-c3ccccc3)n(C)c3ncccc13)CC2 | 40 |  |  | 
COc1cc2c(cc1OC)CN(CCc1ccc(NC(=O)/C=C/c3ccc(Oc4c(I)cc(-c5ccccn5)cc4I)nc3)cc1)CC2 | 53.2 |  | 28.3 | 
COc1cc2c(cc1OC)CN(S(=O)(=O)/C=C/c1c(-c3ccccc3)n(C)c3ccccc13)CC2 | 25.4 |  |  | 
COc1cc2c(cc1OC)CN(C(=O)/C=C/c1c(-c3ccccc3)nc3ccccn13)CC2 | 37.5 |  |  | 
COc1cc2c(cc1OC)CN(CCc1ccc(NC(=O)/C=C/c3cccc(Oc4ccc(-c5ccccn5)cc4)n3)cc1)CC2 | 60.2 |  | 33.73 | 
COc1cc2c(cc1OC)CN(C(=O)/C=C/c1ccc(Oc3ccc(-c4ccccn4)cc3)nc1)CC2 | 26.7 |  |  | 
COc1cc2c(cc1OC)CN(CCc1ccc(NC(=O)/C=C/c3cc(-c4ccccn4)cc(C)c3Oc3ccccn3)cc1)CC2 | 64 | 17 | 60.71 | 
COc1cc2c(cc1OC)CN(C(=O)/C=C/c1c3n(c4ccccc14)C(c1ccccc1)Oc1ccccc1-3)CC2 (stereo not given) | 41.4 |  |  | 
COc1cc2c(cc1OC)CN(CCc1ccc(NC(=O)/C=C/c3ccc(Oc4ccc(-c5ccccn5)cc4C)nc3)cc1)CC2 | 55.1 |  | 45.12 | 
COc1cc2c(cc1OC)CN(C(=O)CCc1c(-c3ccccc3)n(C)c3ncccc13)CC2 | 17.7 |  |  | 
